Compound activity as filed in PubChem.
Hits are enriched below; roughly 1.5% of the tested compounds scored in any of these assays.
EBI2 antag: EBI2 (human) antagonism; P32249; inhibition, % at 5 µM; 360,000 compounds, 0.81% hits; EBI2 beta-arrestin recruitment, luminescence, 7a,25-OHC stimulated; in the data active means inhibition above about 38%;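 further: enzyme fragment complementation signal reports receptor beta-arrestin coupling in cells; 0% = agonist plus DMSO wells and 100% = wells without agonist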
APJ antagonist: APJ receptor antagonism. inhibition, % at 20 µM. 330,000 compounds, 0.32% hits. CHO-K1 APJ beta-arrestin complementation, luminescence. P35414. AID 2521;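 active means inhibition above about 40% at 20 µM, limit read from the data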;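 further: cells challenged with 10 nM apelin-13 agonist together with compound; plate controls were apelin-13 plus DMSO wells for no effect and DMSO wells lacking apelin-13 for full effect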
APJ ag: activates the human apelin receptor APJ; AID 2520; CHO-K1 APJ PathHunter beta-arrestin, luminescence; 0% DMSO wells, 100% apelin; 330,000 compounds, 0.11% hits; P35414; activation, % at 20 µM;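 active means activation more than six SD over the plate average, tested at 20 µM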;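 further: 0% = DMSO alone and 100% = apelin-13 at 10 nM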
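Test system: CHO-K1 APJ beta-arrestin complementation cell line | Compound: Single test compound dose, 20 µM final, 1% DMSO | Incubation: Compound 90 min 25 °C, reagent 1 h | Measured by: beta-gal luminescence | Read-out basis: APJ–arrestin association signal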
CXCR6 inh: CXCR6 (human) receptor inhibition; CHO-K1 PathHunter CXCR6 beta-arrestin, luminescence; inhibition, % at 20 µM; 360,000 compounds, 0.36% hits; AID 602244; in the data active means inhibition above about 34%, passing the limit was not always enough;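 further: antagonist mode with CXCL16 agonist at 10 nM final; 0% = 10 nM CXCL16 with DMSO and 100% = unstimulated wells without agonist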
Target sequence (O00574 whole entry, looked up): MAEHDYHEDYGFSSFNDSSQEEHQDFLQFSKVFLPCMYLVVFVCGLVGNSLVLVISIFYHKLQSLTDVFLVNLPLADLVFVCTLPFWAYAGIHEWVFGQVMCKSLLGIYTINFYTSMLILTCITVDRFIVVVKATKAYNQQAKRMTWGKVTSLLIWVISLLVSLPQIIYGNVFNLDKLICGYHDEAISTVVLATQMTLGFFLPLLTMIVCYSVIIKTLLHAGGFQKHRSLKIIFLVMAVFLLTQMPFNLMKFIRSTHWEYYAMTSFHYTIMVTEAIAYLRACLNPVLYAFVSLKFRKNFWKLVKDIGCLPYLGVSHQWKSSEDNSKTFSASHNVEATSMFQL
CCR6 antag: antagonists of human CCR6 receptor | CHO-K1 CCR6 PathHunter beta-arrestin, luminescence, CCL20-stimulated | inhibition, % at 20 µM | 340,000 compounds, 0.49% hits | P51684;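 active means compounds whose inhibition of the agonist-driven luminescence signal at 20 µM reaches about 50%, limit read from the data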;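 further: cells stimulated with CCL20 at 14 nM final; plate controls were DMSO with CCL20 for no effect and DMSO without agonist for full effect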
CXCR6 antag conf: confirmation of human CXCR6 receptor antagonists; shares compounds with CXCR6 inh; CHO-K1 CXCR6 PathHunter beta-arrestin, luminescence; inhibition, % at 20 µM; 700 compounds, 65% hits; AID 602409;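 active means mean inhibition over four retests above 40%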;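 further: receptor stimulated with 10 nM CXCL16 agonist; beta-galactosidase fragment complementation upon beta-arrestin recruitment to receptor; plate controls were CXCL16 plus DMSO for no effect and DMSO without CXCL16 for full effect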
EBI2 conf: confirmation of human EBI2 receptor antagonists | inhibition, % at 5 µM | AID 651997 | shares compounds with EBI2 antag | EBI2 beta-arrestin luminescence, 7a,25-OHC antagonism | 2,400 compounds, 29% hits;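 active means inhibition of at least 50%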
EBI2 ag: activates EBI2, counter-screen for EBI2 antagonists | 2,400 tested, under 10 active | shares compounds with EBI2 antag | EBI2-expressing cells, agonist mode, luminescence, 60 min; 0% vehicle, 100% 7α,25-dihydroxycholesterol control | activation, % at 5 µM | AID 652000;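 active means activation of at least 50%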
bGal cs: beta-galactosidase inhibition counter-screen | shares compounds with EBI2 antag | purified beta-galactosidase, luminescent Galacton Star, 15 min | inhibition, % at 5 µM | 2,400 compounds, 1% hits;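 active means replicate-average signal at least 3 plate SD below neutral wells, shown as high inhibition, flagging enzyme-inhibiting false positives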;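 further: 0% = DMSO wells with enzyme and 100% = wells lacking enzyme; higher means stronger loss of beta-gal luminescence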
An asterisk follows results filed as active; · = no result shown.

SMILES	EBI2 antag	APJ antagonist	APJ ag	CXCR6 inh	CCR6 antag	CXCR6 antag conf	EBI2 conf	EBI2 ag	bGal cs
Cc1n[nH]c(=S)n(NC(=O)CC(=O)Nn2c(=S)[nH]nc(C)c2=O)c1=O	44*	10	-2	103*	·	115*	22	-4	17*
Cc1ccc(NC(=O)CCNC(=O)Nc2ccccc2)cc1S(=O)(=O)N(C)C	-9	-2	-5	-7	-4	·	·	·	·
O=C(Nc1ccc2ccccc2c1)c1ccc(NS(=O)(=O)c2ccc(Br)s2)cc1	44*	-32	3	-7	1	·	15	1	3
CC(C)OCCCNC(=O)c1c(N)n(/N=C/c2ccccn2)c2nc3ccccc3nc12	48*	0	-5	-1	-27	·	21	0	-9
Cc1cc(C)n(C(=O)c2cccc(S(=O)(=O)N3CCCC3)c2)n1	-1	15	-2	4	9	·	·	·	·
COc1ccc(C(=O)N/N=C(\C)c2ccccn2)cc1OC	58*	76*	-21	51*	75*	69*	84*	-1	0
COc1cc(/C=N/N2CCN(Cc3ccc(Cl)cc3)CC2)ccc1OC(C)=O	13	-14	0	3	-1	·	·	·	·
O=C(CSc1ccc(Br)cc1)Nc1ccccc1N1CCOCC1	43*	2	-7	-3	10	·	42	1	6
COc1cccc(CN(C(=O)Cc2c[nH]c3ccccc23)C(C(=O)NC2CCCCC2)c2ccc(C)o2)c1 (stereo not drawn)	5	-18	0	1	21	·	·	·	·
O=[N+]([O-])c1ccc(N/N=C/c2sc(N3CCOCC3)nc2-c2ccccc2)c(S(=O)(=O)Nc2ccc(Cl)cc2)c1	51*	·	·	52*	83*	62*	30	-1	13
CC1=CC(=O)C=C(C)C1=NOS(=O)(=O)c1ccccc1	-7	·	·	18	-15	·	·	·	·
O=C1NC(=O)C(c2ccccc2)(c2ccccn2)N1 (stereo not drawn)	4	·	·	2	-5	·	·	·	·
CCC(CC)C(=O)N(C)c1c(C)nc2c(OCc3ccc(Cl)cc3Cl)cccn12	47*	·	·	51*	·	24	46	-1	8
COc1cc(C(=O)NNC(=S)NC(=O)c2ccccc2C)cc(OC)c1OC	-4	13	-5	20	30	·	·	·	·
COc1ccccc1N1CCN(C(=S)NC(=O)/C=C/c2ccc(F)cc2)CC1	54*	4	-5	5	14	·	35	0	9
COc1ccc(-c2nnc(SCc3nnc(-c4ccccc4)o3)n2-c2ccccc2)cc1	27	10	0	4	23	·	·	·	·
C/C(=N\NC(=O)c1cc(-c2cccs2)nc2ccccc12)c1ccccn1	66*	39	-8	45*	29	44*	48	-3	-10
C/C(=C\C(=O)c1ccccc1)NNC(=O)c1ccc(Cl)cc1	2	27	-5	46*	55*	6	·	·	·
COc1cc(/C=C2\SC(=O)N(c3ccc(Cl)cc3)C2=O)cc([N+](=O)[O-])c1O	35	·	·	46*	77*	56*	·	·	·
Cc1nc(/N=C(\N)NC(=O)N2c3ccccc3Sc3ccccc32)nc2ccccc12	9	-63	0	-6	-1	·	·	·	·
Cc1noc(C)c1NC(=O)Nc1cccc2c1O[C@H](CN(C)S(=O)(=O)c1cn(C)cn1)[C@@H](C)CN([C@H](C)CO)C2=O	-2	-6	1	45*	11	3	·	·	·
O=C(c1cccc(S(=O)(=O)N2CCOCC2)c1)N1CCN(S(=O)(=O)c2cccs2)CC1	0	-7	-2	-4	0	·	·	·	·
C=C(C)c1cccc(C(C)(C)NC(=O)NC(c2ccccc2)c2ccc(OC)cc2)c1 (stereo not drawn)	0	1	-4	45*	13	13	·	·	·
C/C(=N\Nc1cc(-c2ccccc2)nc(-c2ccc(Br)cc2)n1)c1cccc(N)c1	29	7	1	1	-11	·	·	·	·
C=CCN(c1ccc(C(=O)NCCc2ccccc2)cc1)S(C)(=O)=O	0	0	-1	4	-7	·	·	·	·
SMILES	EBI2 antag	APJ antagonist	APJ ag	CXCR6 inh	CCR6 antag	CXCR6 antag conf	EBI2 conf	EBI2 ag	bGal cs
CC1(c2nnc(-c3ccc(Cl)cc3)o2)CC(c2c(Cl)cccc2Cl)=NO1 (stereo not drawn)	52*	8	-6	-14	7	·	60*	0	-18
O=C(NCc1ccccn1)c1ccc(Cn2cc(C(F)(F)F)ccc2=O)cc1	3	-6	-2	4	12	·	·	·	·
COc1ccc(-c2cnc(N)nc2-c2ccc(OC)cc2O)cc1	81*	-9	0	-6	2	·	44	0	-9
OCc1ccc(O)c2ncccc12	-4	-8	-1	-1	10	·	·	·	·
CCOC(=O)/C(=C\c1ccc(N2CCC(c3ccccc3)=N2)cc1)C(C)=O	48*	·	·	11	18	·	53*	0	3
COc1ccc(/C=C2\SC(=S)N(Cc3cccnc3)C2=O)cc1C	13	-38	-2	4	3	·	·	·	·
Cc1ccc(NC(=S)NNc2ncc(C(F)(F)F)cc2Cl)cc1	42*	-18	-2	78*	90*	58*	33	-1	15
CN(Cc1ccc(Cl)cc1Cl)C(=O)c1cccc(S(=O)(=O)N2CCN(c3ccccc3)CC2)c1	16	6	1	-3	6	·	·	·	·
COc1cc(S(=O)(=O)NC2CCCC2)ccc1-n1cnnn1	-7	-1	1	-10	19	·	·	·	·
COc1ccc(C2CC(c3ccc(C(F)(F)F)cc3)=NN2c2ccc(S(N)(=O)=O)cc2)cc1 (stereo not drawn)	8	·	·	-18	9	·	·	·	·
Cc1ccc(C(C)NC(=O)c2cc3ccccc3oc2=O)cc1C (stereo not drawn)	-4	-9	-1	-9	-9	·	·	·	·
O=C(Nc1ccccc1)c1ccc2nc(-c3ccco3)c(-c3ccco3)nc2c1	8	-7	-2	9	27	·	·	·	·
Cc1[nH]c(-c2ccc(F)cc2)cc1C(=O)N1CCN(c2ccccc2)CC1	86*	19	3	-12	1	·	63*	-1	-21
Cc1ccc(N2CCN(C(=O)c3cc(-c4ccc(F)cc4)[nH]c3C)CC2C)cc1 (stereo not drawn)	53*	-23	-1	8	-16	·	33	1	6
O=C(Cn1sc2ccccc2c1=O)Nc1ccccc1	-1	·	·	-5	·	·	·	·	·
